{"source": "ChEMBL document CHEMBL3526032", "about": "“Ablation of both organic cation transporter (OCT)1 and OCT2 alters metformin pharmacokinetics but has no effect on tissue drug exposure and pharmacodynamics” (Drug Metab Dispos, 2012)", "key": {"[1]": {"test": "Initial plasma concentration in wild type FVB mouse at 10 mg/kg, iv"}, "[2]": {"test": "Clearance in wild type FVB mouse at 10 mg/kg, iv", "details": "in vivo"}, "[3]": {"test": "Volume of distribution at steady state in wild type FVB mouse at 10 mg/kg, iv", "details": "in vivo"}, "[4]": {"test": "Drug excretion in wild type FVB mouse urine at 10 mg/kg, iv after 2 hrs"}, "[5]": {"test": "Drug recovery in wild type FVB mouse urine assessed as corrected compound recovery by measuring nominal to observerd glomerular filtration rate ratio at 10 mg/kg, iv"}, "[6]": {"test": "Initial plasma concentration in Oct1/Oct2-knockout FVB mouse at 10 mg/kg, iv"}, "[7]": {"test": "Clearance in Oct1/Oct2-knockout FVB mouse at 10 mg/kg, iv", "details": "in vivo"}, "[8]": {"test": "Volume of distribution at steady state in Oct1/Oct2-knockout FVB mouse at 10 mg/kg, iv", "details": "in vivo"}, "[9]": {"test": "Drug excretion in Oct1/Oct2-knockout FVB mouse urine at 10 mg/kg, iv after 2 hrs"}, "[10]": {"test": "Drug recovery in Oct1/Oct2-knockout FVB mouse urine assessed as corrected compound recovery by measuring nominal to observerd glomerular filtration rate ratio at 10 mg/kg, iv"}, "in vivo [11]": {"test": "in vivo", "details": "FVB, mouse, plasma, iv, 10 mg/kg"}, "in vivo [12]": {"test": "in vivo", "details": "FVB, mouse, plasma, iv, 10 mg/kg", "remark": "listed apart in the source"}, "in vivo [13]": {"test": "in vivo", "details": "FVB, mouse, iv, 10 mg/kg"}, "in vivo [14]": {"test": "in vivo", "details": "FVB, mouse, plasma, iv, 10 mg/kg", "remark": "listed apart in the source"}, "in vivo [15]": {"test": "in vivo", "details": "FVB, mouse, plasma, iv, 10 mg/kg", "remark": "listed apart in the source"}, "in vivo [16]": {"test": "in vivo", "details": "FVB, mouse, iv, 10 mg/kg", "remark": "listed apart in the source"}, "OCT2 over OCT1": {"test_system": "OCT2 over OCT1", "test": "Selectivity for OCT2 (unknown origin) over OCT1 (unknown origin)", "assay_type": "ADME", "details": "human"}, "Mus musculus [17]": {"test_system": "Mus musculus", "test": "Antidiabetic activity in wild type FVB mouse assessed as reduction in blood glucose level at 10 mg/kg, po by oral glucose tolerance test", "assay_type": "functional, organism-based", "parameters": "dose 10 mg/kg", "in_short": "(§1)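 Male FVB mice, wild type or Oct1/2-knockout, fasted 16 h. Day 1: oral vehicle (1% hydroxyethyl cellulose/0.25% polysorbate-80/0.05% antifoam) given at -30 min. Day 8: oral metformin 10-300 mg/kg instead. At 0 min, oral glucose 2.5 g/kg.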"}, "Mus musculus [18]": {"test_system": "Mus musculus", "test": "Antidiabetic activity in Oct1/Oct2-knockout FVB mouse assessed as reduction in blood glucose level at 10 mg/kg, po by oral glucose tolerance test", "assay_type": "functional, organism-based", "parameters": "dose 10 mg/kg", "in_short": "as §1"}, "Mus musculus [19]": {"test_system": "Mus musculus", "test": "Antidiabetic activity in wild type FVB mouse assessed as reduction in blood glucose level at 300 mg/kg, po by oral glucose tolerance test relative to control", "assay_type": "functional, organism-based", "parameters": "dose 300 mg/kg", "in_short": "as §1"}, "Mus musculus [20]": {"test_system": "Mus musculus", "test": "Antidiabetic activity in Oct1/Oct2-knockout FVB mouse assessed as reduction in blood glucose level at 300 mg/kg, po by oral glucose tolerance test relative to control", "assay_type": "functional, organism-based", "parameters": "dose 300 mg/kg", "in_short": "as §1"}, "Mus musculus [21]": {"test_system": "Mus musculus", "test": "Antidiabetic activity in po dosed wild type FVB mouse assessed as reduction in blood glucose level by oral glucose tolerance test relative to control", "assay_type": "functional", "in_short": "as §1"}, "Mus musculus [22]": {"test_system": "Mus musculus", "test": "Antidiabetic activity in po dosed Oct1/Oct2-knockout FVB mouse assessed as reduction in blood glucose level by oral glucose tolerance test relative to control", "assay_type": "functional", "in_short": "as §1"}, "Mus musculus [23]": {"test_system": "Mus musculus", "test": "Antidiabetic activity in wild type FVB mouse assessed as blood glucose AUC level at 300 mg/kg, po by oral glucose tolerance test relative to control", "assay_type": "functional", "in_short": "as §1"}, "Mus musculus [24]": {"test_system": "Mus musculus", "test": "Antidiabetic activity in Oct1/Oct2-knockout FVB mouse assessed as blood glucose AUC level at 300 mg/kg, po by oral glucose tolerance test relative to control", "assay_type": "functional", "in_short": "as §1"}, "Mus musculus [25]": {"test_system": "Mus musculus", "test": "Antidiabetic activity in wild type FVB mouse assessed as half-maximal efficacious AUC at 300 mg/kg, po by oral glucose tolerance test relative to control", "assay_type": "functional, organism-based", "parameters": "dose 300 mg/kg"}, "Mus musculus [26]": {"test_system": "Mus musculus", "test": "Antidiabetic activity in Oct1/Oct2-knockout FVB mouse assessed as half-maximal efficacious AUC at 300 mg/kg, po by oral glucose tolerance test relative to control", "assay_type": "functional, organism-based", "parameters": "dose 300 mg/kg"}, "Mus musculus [27]": {"test_system": "Mus musculus", "test": "Antidiabetic activity in wild type FVB mouse assessed as plasma insulin level at 300 mg/kg, po by oral glucose tolerance test", "assay_type": "functional, organism-based", "parameters": "dose 300 mg/kg", "in_short": "(§2)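 Plasma insulin measured by immunoassay at 0, 30, 60, 90 and 120 min during an oral glucose tolerance test (2.5 g/kg) in 16-h fasted male FVB wild-type or Oct1/2-knockout mice. Oral vehicle or metformin (10-300 mg/kg) given 30 min before glucose.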"}, "Mus musculus [28]": {"test_system": "Mus musculus", "test": "Antidiabetic activity in Oct1/Oct2-knockout FVB mouse assessed as plasma insulin level at 300 mg/kg, po by oral glucose tolerance test", "assay_type": "functional, organism-based", "parameters": "dose 300 mg/kg", "in_short": "as §2"}}, "note": "Calls of active or inactive are those of the source. The rule behind the calls is not given here."}
{"smiles": "CC[N+](CC)(CC)CC", "note": "[TETRYLAMMONIUM]", "values": [{"measurement": "C0", "setting": "[1]", "result": 22700, "unit": "ng/mL"}, {"measurement": "clearance", "setting": "[2]", "result": 58.7, "unit": "mL/min/kg"}, {"measurement": "Vd", "setting": "[3]", "result": 1.52, "unit": "L/kg"}, {"measurement": "dose excreted at 2 h", "setting": "[4]", "result": 35, "unit": "%"}, {"measurement": "dose excreted", "setting": "[5]", "result": 95, "unit": "%"}, {"measurement": "C0", "setting": "[6]", "result": 67400, "unit": "ng/mL"}, {"measurement": "clearance", "setting": "[7]", "result": 16.9, "unit": "mL/min/kg"}, {"measurement": "Vd", "setting": "[8]", "result": 0.318, "unit": "L/kg"}, {"measurement": "dose excreted at 2 h", "setting": "[9]", "result": 30, "unit": "%"}, {"measurement": "dose excreted", "setting": "[10]", "result": 62, "unit": "%"}, {"measurement": "AUC(0-t)", "setting": "in vivo [11]", "result": 2410, "unit": "ng·h/mL"}, {"measurement": "AUC(0-inf)", "setting": "in vivo [12]", "result": 2840, "unit": "ng·h/mL"}, {"measurement": "half-life", "setting": "in vivo [13]", "result": 18.6, "unit": "min"}, {"measurement": "AUC(0-t)", "setting": "in vivo [14]", "result": 9100, "unit": "ng·h/mL"}, {"measurement": "AUC(0-inf)", "setting": "in vivo [15]", "result": 9840, "unit": "ng·h/mL"}, {"measurement": "half-life", "setting": "in vivo [16]", "result": 12, "unit": "min"}]}
{"smiles": "NC12CC3CC(CC(C3)C1)C2", "note": "[AMANTADINE]", "values": [{"measurement": "selectivity ratio", "setting": "OCT2 over OCT1", "result": 20}]}
{"smiles": "CN(C)C(=N)NC(=N)N.Cl", "note": "[METFORMIN HYDROCHLORIDE]", "values": [{"measurement": "Activity", "setting": "Mus musculus [17]", "result": "inactive"}, {"measurement": "Activity", "setting": "Mus musculus [18]", "result": "inactive"}, {"measurement": "Activity", "setting": "Mus musculus [19]", "result": "Active"}, {"measurement": "Activity", "setting": "Mus musculus [20]", "result": "Active"}, {"measurement": "ED50", "setting": "Mus musculus [21]", "result": 110, "unit": "mg/kg"}, {"measurement": "ED50", "setting": "Mus musculus [22]", "result": 151, "unit": "mg/kg"}, {"measurement": "Activity", "setting": "Mus musculus [23]", "result": 39, "unit": "%"}, {"measurement": "Activity", "setting": "Mus musculus [24]", "result": 42, "unit": "%"}, {"measurement": "AUC", "setting": "Mus musculus [25]", "result": 26000, "unit": "ng·h/mL"}, {"measurement": "AUC", "setting": "Mus musculus [26]", "result": 70000, "unit": "ng·h/mL"}, {"measurement": "Activity", "setting": "Mus musculus [27]", "result": "Active"}, {"measurement": "Activity", "setting": "Mus musculus [28]", "result": "Active"}]}
{"smiles": "CC(N)Cc1ccccc1", "note": "(stereo not given) [AMPHETAMINE]", "values": [{"measurement": "selectivity ratio", "setting": "OCT2 over OCT1", "result": 20}]}
